How the values were obtained:
HuR bound Msi1 mRNA = HuR bound Msi1 mRNA (Homo sapiens, UniProt Q15717); experiment: RNP IP, HuR-bound Msi1 mRNA in HCT-116 cell lysate; format: cell-based; details: 50 μM, compared to DMSO control
How it was run: (§1)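 HCT-116 lysate, prepared with a protein G immunoprecipitation kit, incubated 30 min with test compound or DMSO. HuR antibody, or mouse IgG as negative control, was then added for 60 min. Complexes were collected on protein G agarose, RNA isolated, and bound transcripts quantified by qRT-PCR. Mean ± SD of two independent experiments.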

HuR-bound XIAP mRNA = HuR-bound XIAP mRNA (Homo sapiens, UniProt Q15717); experiment: RNP IP, HuR-bound XIAP mRNA in HCT-116 cell lysate; format: cell-based; details: at indicated doses, compared to DMSO
HuR-bound XIAP mRNA, sequence (Q15717 2-326 limits assumed): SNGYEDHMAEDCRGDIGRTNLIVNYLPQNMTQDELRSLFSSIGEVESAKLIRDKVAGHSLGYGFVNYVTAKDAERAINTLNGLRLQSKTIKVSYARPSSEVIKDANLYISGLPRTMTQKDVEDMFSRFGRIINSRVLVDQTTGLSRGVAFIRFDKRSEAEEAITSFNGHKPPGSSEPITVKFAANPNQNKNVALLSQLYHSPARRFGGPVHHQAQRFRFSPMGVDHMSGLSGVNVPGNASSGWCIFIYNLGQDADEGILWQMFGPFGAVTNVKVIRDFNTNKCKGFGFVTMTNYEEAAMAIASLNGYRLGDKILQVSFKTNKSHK
How it was run: as §1

Wnt signaling pathway = experiment: Wnt responsive 7xTcf promoter/luciferase reporter assay in HCT-116; format: cell-based, human; details: 20 μM, 24 h, 20 mM LiCl stimulation, compared to DMSO control
How it was run: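 HCT-116 cells were infected with the 7TFP lentiviral vector to stably express the 7xTcf promoter/luciferase construct. Cells were plated and allowed to attach overnight. They were then stimulated with 20 mM LiCl and treated with 20 μM test compound or DMSO for 24 h. Cells were lysed in reporter lysis buffer and luciferase was assayed. Activity was normalized to total protein. Values are mean ± SD of three independent experiments, compared with DMSO by one-way ANOVA.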

[1] = tested on: Bcl-2, Msi1, and XIAP mRNAs; experiment: mRNA stability after actinomycin D in HCT-116; format: cell-based, human; details: 20 μM, 5 μg/mL actinomycin D, compared to DMSO control
How it was run: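 HCT-116 cells, cultured in DMEM with 10% FBS at 37 °C and 5% CO2, were exposed to 5 μg/mL actinomycin D together with 20 μM test compound or DMSO. Half-lives of Bcl-2, Msi1 and XIAP mRNAs were determined. Data are representative of two independent experiments.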

[2] = tested on: protein levels of Bcl-2, Msi1, and XIAP; experiment: Western blot of HuR target protein levels in HCT-116; format: cell-based, human; details: indicated doses, 48 h
How it was run: (§2)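 HCT-116 cells were grown in DMEM with 10% FBS and 1% antibiotics at 37 °C in humidified 5% CO2. They were treated with test compound or DMSO at the indicated doses for 48 h. Protein levels were then measured by Western blot, with α-tubulin as loading control.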

[3] = tested on: cleaved PARP, cleaved caspase-3, LC3 conversion; experiment: Western blot of apoptosis and autophagy markers in HCT-116; format: cell-based, human; details: 75 μM, 48 h
How it was run: as §2

ARE^Msi1–FITC = experiment: FP titration of Bcl-xL with Msi1-FITC; format: binding; details: highest concentration tested 1000 nM; 2 nM Msi1-FITC
HuR full-length [4] = target: T1, HuR full-length (human, UniProt Q15717 1-326); experiment: fluorescence polarization
T1 sequence (Q15717 whole entry): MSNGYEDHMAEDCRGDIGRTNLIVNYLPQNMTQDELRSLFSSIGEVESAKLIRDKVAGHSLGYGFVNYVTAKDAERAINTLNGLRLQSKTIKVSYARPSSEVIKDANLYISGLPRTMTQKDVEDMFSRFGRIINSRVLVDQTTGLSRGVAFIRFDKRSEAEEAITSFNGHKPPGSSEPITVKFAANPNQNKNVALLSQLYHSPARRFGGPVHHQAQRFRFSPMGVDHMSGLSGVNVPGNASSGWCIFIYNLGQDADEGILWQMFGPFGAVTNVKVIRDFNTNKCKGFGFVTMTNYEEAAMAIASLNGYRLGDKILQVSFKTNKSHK

HuR full-length [5] = target: T1, HuR full-length; experiment: fluorescence polarization; remark: listed apart in the source
HuR full-length [6] = target: T1, HuR full-length; experiment: competition
HuR RRM1/2 = HuR RRM1/2 (UniProt Q15717 20-186); experiment: AlphaLISA
HuR RRM1/2, sequence (Q15717 20-186): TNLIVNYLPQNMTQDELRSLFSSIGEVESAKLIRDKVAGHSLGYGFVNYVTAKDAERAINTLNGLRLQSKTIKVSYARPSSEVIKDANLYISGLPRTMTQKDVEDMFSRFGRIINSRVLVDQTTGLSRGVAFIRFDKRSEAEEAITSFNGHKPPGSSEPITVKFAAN

HuR full-length [7] = target: T1, HuR full-length; experiment: fluorescence polarization; remark: listed apart in the source

HuR bound Msi1 mRNA, sequence (Q15717 2-326 limits assumed): as the sequence (Q15717 2-326 limits assumed) above

In the case of `CCN(CC)C(=O)CC(c1cc(OC)c(OC)c(OC)c1)c1c(OC)cc(OC)c2c(-c3ccccc3)cc(=O)oc12` (stereo not drawn) [CMLD-1], the “effect on HuR bound Msi1 mRNA (RNP IP)” value (HuR bound Msi1 mRNA) is reported as “significantly blocked”, the “effect on HuR-bound XIAP mRNA (RNP IP)” value (HuR-bound XIAP mRNA) is reported as “potently inhibited” and the “effect on Wnt signaling (luciferase reporter)” value (Wnt signaling pathway) is reported as “significantly impacted”. The “effect on half-lives of Bcl-2, Msi1 and XIAP mRNAs” value [1] was “shortened the half-lives”, the “effect on protein levels of Bcl-2, Msi1, and XIAP” value [2] was “decreased” and the “LC3-I conversion to LC3-II” value [3] was “detected”. For the same molecule, the PARP cleavage [3] was “obvious PARP cleavage” and the caspase-3 cleavage [3] was “subtle caspase-3 cleavage”.

For “Bcl-xL: non-RNA binding protein used as specificity control”, the “binding to ARE^Msi1–FITC (in words)” value (ARE^Msi1–FITC) was “no binding”.

UAGUUAUUUUUAUGUC (ssRNA) [XIAP-FITC (AREXIAP)]: binds (HuR full-length [4]).

UAUUUGAUAGUACACU (ssRNA) [APC-FITC] was tested, and the binding signal (HuR full-length [5]) was 20 fold lower affinity than Msi1.

With GCUUUUAUUUAUUUUG (ssRNA) [Msi1 RNA unlabeled] the IC50 (HuR full-length [6]) was 0.0179 µM.

AAAAGAUUUAUUUAUU (ssRNA) [Bcl-2-FITC (AREBcl-2)]: binds (HuR full-length [4]).

Molecule GCUUUUAUUUAUUUUG (ssRNA) [Msi1 RNA biotinylated] has a Kd (HuR RRM1/2) of 0.075 µM.

In the case of GCUUUUAUUUAUUUUG (ssRNA) [Msi1-FITC (AREMsi1)], the Kd (HuR full-length [7]) is reported as ~0.003 µM.
